Non-standard residues stand in square brackets, D forms with d. Residues, ends and D or L forms follow the SMILES beside them. *: point of attachment. X1 = CC[N+]1=C(C=CC=CC=C2N(CCCCCC(=O)NCCN3C(=O)CC(*)C3=O)c3ccc(S(=O)(=O)O)cc3C2(C)C)C(C)(C)c2cc(S(=O)(=O)[O-])ccc21; Propanoyl(3-maleimido) = O=C1C=CC(=O)N1CCC(=O)*; Ahx = NCCCCCC(=O)O
Tests used:
[1] = Effect of inhibitors on cleavage of RLQLKL ACPP by PyMT tumor cystic fluid; assay type: biochemical, mouse; details: for inhibition of cystic fluid cleavage of RLQLKL ACPP (in words): 5 μM Cy5-labeled RLQLKL ACPP, 2% cystic fluid, 2 h, 5 mM Ca-DTPA, 50 μM TPEN, 18 μM SB3CT, 50 nM GM6001, 0.26 μM prinomastat, 150 nM aprotinin, 100 μM leupeptin, 60 μM α1-antitrypsin, gel
Method in brief: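 Cystic fluid was aspirated by syringe from surgically exposed fluid-filled mammary tumor nodules of PyMT mice. The 5 μm Cy5 peptide was incubated at 37 °C for 2 h in PBS with 1 μm ZnCl2. Inhibitors were used at manufacturer-recommended concentrations, including 10 μm E-64, 1 μm pepstatin A, protease inhibitor mixture III (1:1000) and mixture III plus DTPA. Cleavage was read by Tricine gel electrophoresis and Cy5 fluorescence imaging.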

[2] = Tumor standardized uptake value; assay type: in vivo; details: mouse, iv
PyMT mammary tumors = assay: Fluorescence imaging contrast in PyMT tumor-bearing mice; assay type: in vivo, mouse; details: PyMT mice; for fluorescence contrast in tumors relative to adjacent normal tissue (in words): Cy5-labeled ACPP i.v., 6 h, data not shown
Method in brief: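 PyMT transgenic mice bearing spontaneous mammary tumors were anesthetized with ketamine 80 mg/kg plus midazolam 5 mg/kg (1:1) and weighed. They were injected via the tail vein with Cy5 peptide: free peptide 100 μl of 100 μM (10 nmol) or albumin-reactive peptide 100 μl of 30 μM (3 nmol). Maestro imaging (ex 640 ± 24 nm, em >700 nm) was done at 6 h or 48 h, comparing tumor with adjacent normal tissue.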

trypsin = trypsin (Bos taurus, UniProt P00760); assay: Cleavage by purified trypsin; assay type: in vitro ADME, bovine; details: Cy5-labeled ACPP, gel (supplemental Fig. 4)
Sequence of trypsin (P00760 24-246): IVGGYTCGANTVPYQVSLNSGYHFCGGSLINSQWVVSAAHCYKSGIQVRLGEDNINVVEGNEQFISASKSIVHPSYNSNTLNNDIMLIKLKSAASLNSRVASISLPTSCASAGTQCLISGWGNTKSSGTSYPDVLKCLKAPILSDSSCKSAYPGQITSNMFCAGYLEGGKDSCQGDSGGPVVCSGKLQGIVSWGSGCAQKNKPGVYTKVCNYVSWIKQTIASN
Method in brief: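 Commercial active-form purified enzyme at 50 nm was incubated with 5 μm Cy5-labeled peptide in the manufacturer's recommended buffer. Samples were mixed with Tricine sample buffer, boiled 1 min, and resolved on 10–20% Tricine acrylamide gels. Gels were imaged quantitatively at excitation 628 ± 20 nm and emission >700 nm, and the percentage of cleaved versus uncleaved peptide was quantified.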

plasmin = assay: 50 nM plasmin; details: human recombinant, 37 °C, up to 2 h
neutrophil elastase = assay: 50 nM enzyme in the manufacturer's recommended buffer; details: up to 4 h
[3] = Effect of inhibitors on cleavage of RLQLKL ACPP by tumor extract; assay type: biochemical, mouse; details: 5 μM Cy5-labeled RLQLKL ACPP, tumor extract 2.0 to 0.25%; 60 μM α1-antitrypsin; gel
Method in brief: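 Fresh tumor tissue was gently homogenized in PBS on ice and spun at 14,000 × g for 1 min; the supernatant served as the extract. The 5 μm Cy5 peptide was digested at 37 °C in PBS containing 1 μm ZnCl2, with or without 60 μm α1-antitrypsin. Aliquots were taken from 20 min to 18 h, with the 2-h point reported. Cleavage was quantified by Tricine gel and fluorescence imaging.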

Tumor uptake = assay type: in vivo; details: nude, mouse, tumor (MDA-MB-435 M4A4 xenograft), iv, 10 nmol
Method in brief: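 After imaging, mice were euthanized with isoflurane. 30 mg of each tissue was homogenized in 100 μl Tris pH 7.6 with 1% SDS, heated to 85 °C for 10 min, microwaved 10 s and spun at 20,500 × g for 15 min, then imaged. Tissue-specific spiked standards calibrated fluorescence. SUV = tissue peptide molality ÷ injected dose (mol/kg body weight). Values are means ± S.D.; two-tailed t tests.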

## c1ccc(CN(CCN(Cc2ccccn2)Cc2ccccn2)Cc2ccccn2)nc1 [TPEN, N,N,N′,N-tetrakis (2-pyridylmethyl) ethylenediamine]
[1]
  inhibition of cystic fluid cleavage of RLQLKL ACPP (in words): unaffected

## CC[N+]1=C(C=CC=CC=C2N(CCCCCC(=O)NCCN3C(=O)CC(SC[C@@H](NC(=O)[C@@H](CCCNC(=N)N)NC(=O)[C@@H](CCCNC(=N)N)NC(=O)[C@@H](CCCNC(=N)N)NC(=O)[C@@H](CCCNC(=N)N)NC(=O)[C@@H](CCCNC(=N)N)NC(=O)[C@@H](CCCNC(=N)N)NC(=O)[C@@H](CCCNC(=N)N)NC(=O)[C@@H](CCCNC(=N)N)NC(=O)[C@@H](CCCNC(=N)N)NC(=O)[C@@H](CC(C)C)NC(=O)[C@@H](CCCCN)NC(=O)[C@@H](CC(C)C)NC(=O)[C@@H](CCC(N)=O)NC(=O)[C@@H](CC(C)C)NC(=O)[C@@H](CCCNC(=N)N)NC(=O)CCCCCNC(=O)[C@@H](CCC(=O)O)NC(=O)[C@@H](CCC(=O)O)NC(=O)[C@@H](CCC(=O)O)NC(=O)[C@@H](CCC(=O)O)NC(=O)[C@@H](CCC(=O)O)NC(=O)[C@@H](CCC(=O)O)NC(=O)[C@@H](CCC(=O)O)NC(=O)[C@@H](CCC(=O)O)NC(=O)[C@H](N)CCC(=O)O)C(N)=O)C3=O)c3ccc(S(=O)(=O)O)cc3C2(C)C)C(C)(C)c2cc(S(=O)(=O)[O-])ccc21 (stereo partly shown) [rlqlkl ACPP]
[2]; PyMT, 10 nmol
  SUV at 6 h: 0.13 ± 0.03 SUV

## CC[N+]1=C(C=CC=CC=C2N(CCCCCC(=O)NCCN3C(=O)CC(SC[C@@H](NC(=O)[C@@H](CCCNC(=N)N)NC(=O)[C@@H](CCCNC(=N)N)NC(=O)[C@@H](CCCNC(=N)N)NC(=O)[C@@H](CCCNC(=N)N)NC(=O)[C@@H](CCCNC(=N)N)NC(=O)[C@@H](CCCNC(=N)N)NC(=O)[C@@H](CCCNC(=N)N)NC(=O)[C@@H](CCCNC(=N)N)NC(=O)[C@@H](CCCNC(=N)N)NC(=O)CNC(=O)[C@@H](C)NC(=O)[C@@H](CC(C)C)NC(=O)CNC(=O)[C@@H](CC(C)C)NC(=O)[C@H]4CCCN4C(=O)CCCCCNC(=O)[C@@H](CCC(=O)O)NC(=O)[C@@H](CCC(=O)O)NC(=O)[C@@H](CCC(=O)O)NC(=O)[C@@H](CCC(=O)O)NC(=O)[C@@H](CCC(=O)O)NC(=O)[C@@H](CCC(=O)O)NC(=O)[C@@H](CCC(=O)O)NC(=O)[C@@H](CCC(=O)O)NC(=O)[C@H](N)CCC(=O)O)C(N)=O)C3=O)c3ccc(S(=O)(=O)O)cc3C2(C)C)C(C)(C)c2cc(S(=O)(=O)[O-])ccc21 (stereo partly drawn) [PLGLAG ACPP D-amino acid control, reference compound] (H-[dE][dE][dE][dE][dE][dE][dE][dE][dE][Ahx][dP][dL]G[dL][dA]G[dR][dR][dR][dR][dR][dR][dR][dR][dR][dC](X1)-NH2)
[2]
  SUV: 0.14 ± 0.06 SUV

## CC[N+]1=C(C=CC=CC=C2N(CCCCCC(=O)NCCN3C(=O)CC(SC[C@@H](NC(=O)[C@@H](CCCNC(=N)N)NC(=O)[C@@H](CCCNC(=N)N)NC(=O)[C@@H](CCCNC(=N)N)NC(=O)[C@@H](CCCNC(=N)N)NC(=O)[C@@H](CCCNC(=N)N)NC(=O)[C@@H](CCCNC(=N)N)NC(=O)[C@@H](CCCNC(=N)N)NC(=O)[C@@H](CCCNC(=N)N)NC(=O)[C@@H](CCCNC(=N)N)NC(=O)[C@H](CC(C)C)NC(=O)[C@H](CCCCNC(C)=O)NC(=O)[C@H](CC(C)C)NC(=O)[C@H](CCC(N)=O)NC(=O)[C@H](CC(C)C)NC(=O)[C@H](CCCNC(=N)N)NC(=O)CCCCCNC(=O)[C@@H](CCC(=O)O)NC(=O)[C@@H](CCC(=O)O)NC(=O)[C@@H](CCC(=O)O)NC(=O)[C@@H](CCC(=O)O)NC(=O)[C@@H](CCC(=O)O)NC(=O)[C@@H](CCC(=O)O)NC(=O)[C@@H](CCC(=O)O)NC(=O)[C@@H](CCC(=O)O)NC(=O)[C@@H](CCC(=O)O)NC(=O)CCN4C(=O)C=CC4=O)C(N)=O)C3=O)c3ccc(S(=O)(=O)O)cc3C2(C)C)C(C)(C)c2cc(S(=O)(=O)[O-])ccc21 (stereo partly shown) [Mal-RLQLK(Ac)L ACPP] ({Propanoyl(3-maleimido)}-[dE][dE][dE][dE][dE][dE][dE][dE][dE][Ahx]RLQLK(Ac)L[dR][dR][dR][dR][dR][dR][dR][dR][dR][dC](X1)-NH2)
PyMT mammary tumors; fluorescence imaging 48 h postinjection of 3 nmol
  Tumor to non-tumor contrast, albumin-reactive peptide: 5.1 fold
[2]; PyMT, 3 nmol
  SUV at 48 h: 2.3 ± 0.6 SUV

## CNC(=O)[C@H](Cc1c[nH]c2ccccc12)NC(=O)[C@@H](CC(=O)NO)CC(C)C [GM6001]
[1]
  inhibition of cystic fluid cleavage of RLQLKL ACPP (in words): unaffected
[1]; GM6001 at 1 μM, data not shown
  inhibition of cystic fluid cleavage of RLQLKL ACPP at 1 μM (in words): no inhibition

## CC1(C)SCCN(S(=O)(=O)c2ccc(Oc3ccncc3)cc2)[C@H]1C(=O)NO [prinomastat]
[1]
  inhibition of cystic fluid cleavage of RLQLKL ACPP (in words): unaffected

## RTRYED [RTRYED ACPP]
PyMT mammary tumors
  fluorescence contrast in tumors relative to adjacent normal tissue (in words): little fluorescence contrast
trypsin
  cleavage by trypsin (in words): efficiently cleaved

## CC[N+]1=C(C=CC=CC=C2N(CCCCCC(=O)NCCN3C(=O)CC(SC[C@@H](NC(=O)[C@@H](CCCNC(=N)N)NC(=O)[C@@H](CCCNC(=N)N)NC(=O)[C@@H](CCCNC(=N)N)NC(=O)[C@@H](CCCNC(=N)N)NC(=O)[C@@H](CCCNC(=N)N)NC(=O)[C@@H](CCCNC(=N)N)NC(=O)[C@@H](CCCNC(=N)N)NC(=O)[C@@H](CCCNC(=N)N)NC(=O)[C@@H](CCCNC(=N)N)NC(=O)CNC(=O)[C@H](C)NC(=O)[C@H](CC(C)C)NC(=O)CNC(=O)[C@H](CC(C)C)NC(=O)[C@@H]4CCCN4C(=O)CCCCCNC(=O)[C@@H](CCC(=O)O)NC(=O)[C@@H](CCC(=O)O)NC(=O)[C@@H](CCC(=O)O)NC(=O)[C@@H](CCC(=O)O)NC(=O)[C@@H](CCC(=O)O)NC(=O)[C@@H](CCC(=O)O)NC(=O)[C@@H](CCC(=O)O)NC(=O)[C@@H](CCC(=O)O)NC(=O)[C@H](N)CCC(=O)O)C(N)=O)C3=O)c3ccc(S(=O)(=O)O)cc3C2(C)C)C(C)(C)c2cc(S(=O)(=O)[O-])ccc21 (stereo partly shown) [PLGLAG ACPP, reference compound] (H-[dE][dE][dE][dE][dE][dE][dE][dE][dE][Ahx]PLGLAG[dR][dR][dR][dR][dR][dR][dR][dR][dR][dC](X1)-NH2)
[2]
  SUV: 0.51 ± 0.05 SUV

## O=S(=O)(CC1CS1)c1ccc(Oc2ccccc2)cc1 (stereo not shown) [SB3CT]
[1]
  inhibition of cystic fluid cleavage of RLQLKL ACPP (in words): unaffected

## CC(=O)N[C@@H](CC(C)C)C(=O)N[C@@H](CC(C)C)C(=O)N[C@H](C=O)CCCNC(=N)N [leupeptin]
[1]
  inhibition of cystic fluid cleavage of RLQLKL ACPP (in words): partially inhibited

## H2N-e9-(ahx)-RLQLK(Ac)L-r9-c-(Cy5)-NH2
plasmin
  not cleaved: not cleaved by plasmin (2 h)
Neutrophil elastase
  fragment found: K(Ac)Lr9c-(Cy5), major

## O=C(O)CN(CCN(CC(=O)O)CC(=O)O)CCN(CC(=O)O)CC(=O)O [DTPA, diethylene triamine pentacetic acid]
[1]
  inhibition of cystic fluid cleavage of RLQLKL ACPP (in words): unaffected

## aprotinin
[1]
  inhibition of cystic fluid cleavage of RLQLKL ACPP (in words): partially inhibited

## GMMYRS [GMMYRS ACPP]
PyMT mammary tumors
  fluorescence contrast in tumors relative to adjacent normal tissue (in words): little fluorescence contrast
trypsin
  cleavage by trypsin (in words): efficiently cleaved

## α1-antitrypsin: natural inhibitor of elastase [reference compound]
[3]
  inhibition of tumor extract cleavage of RLQLKL ACPP (in words): significantly inhibited
[1]
  inhibition of cystic fluid cleavage of RLQLKL ACPP (in words): inhibited

## CC[N+]1=C(C=CC=CC=C2N(CCCCCC(=O)NCCN3C(=O)CC(SC[C@@H](NC(=O)[C@@H](CCCNC(=N)N)NC(=O)[C@@H](CCCNC(=N)N)NC(=O)[C@@H](CCCNC(=N)N)NC(=O)[C@@H](CCCNC(=N)N)NC(=O)[C@@H](CCCNC(=N)N)NC(=O)[C@@H](CCCNC(=N)N)NC(=O)[C@@H](CCCNC(=N)N)NC(=O)[C@@H](CCCNC(=N)N)NC(=O)[C@@H](CCCNC(=N)N)NC(=O)[C@@H](CC(C)C)NC(=O)[C@@H](CCCCN)NC(=O)[C@@H](CC(C)C)NC(=O)[C@@H](CCC(N)=O)NC(=O)[C@@H](CC(C)C)NC(=O)[C@@H](CCCNC(=N)N)NC(=O)CCCCCNC(=O)[C@@H](CCC(=O)O)NC(=O)[C@@H](CCC(=O)O)NC(=O)[C@@H](CCC(=O)O)NC(=O)[C@@H](CCC(=O)O)NC(=O)[C@@H](CCC(=O)O)NC(=O)[C@@H](CCC(=O)O)NC(=O)[C@@H](CCC(=O)O)NC(=O)[C@@H](CCC(=O)O)NC(=O)[C@H](N)CCC(=O)O)C(N)=O)C3=O)c3ccc(S(=O)(=O)O)cc3C2(C)C)C(C)(C)c2cc(S(=O)(=O)[O-])ccc21 (stereo partly shown) [rlqlkl]
Tumor uptake
  SUV at 6 h: 0.34 ± 0.16 SUV
